Measurements from different studies.
Target: Mitogen-activated protein kinase 9 (MAPK9, Homo sapiens, UniProt P45984)

N#Cc1ccccc1CSc1nnc2c(n1)[nH]c1ccccc12
remaining binding (binding, competition with immobilised ligand; 10 µM): 90%

CNC(=O)Nc1ccc2c(c1)[C@@]1(CC2)OC(=O)N(CC(=O)N(Cc2ccc(F)cc2)[C@@H](C)C(F)(F)F)C1=O
remaining binding (cell-free assay, competition with immobilised ligand; 1 µM): 69%

O=C(c1ccc(Nc2ncc(Cl)c(-c3ccc(Cl)s3)n2)cc1)N1CCC(N2CCCC2)CC1
remaining binding (binding, competition with immobilised ligand; 1 µM): 1.1%

CN(C)c1ncc(F)c(-c2cnn3ncccc23)n1
remaining binding (binding; 1 µM): 82%

O=C(c1ccc(Nc2nccc(-c3cc4ccccc4s3)n2)cc1)N1CCC(N2CCCC2)CC1
remaining binding (binding, competition with immobilised ligand; 1 µM): 33%

C[C@H](c1ccc(F)cc1)N(Cc1cccc(C(=O)O)c1)C(=O)c1cnc2ccccc2c1
remaining binding (cell-free assay, competition with immobilised ligand; 1 µM): 81%

N[C@@H]1CCN(c2nccc(-c3cnn4ncccc34)n2)C1
remaining binding (binding; 1 µM): 100%

O=C(c1ccc(Nc2ncc(Cl)c(-c3cc4ccccc4s3)n2)cc1)N1CCC(N2CCCC2)CC1
remaining binding (binding, competition with immobilised ligand; 1 µM): 9.8%

C[C@@H]1CN(c2ccc3ncc(-c4ccc5[nH]nc(C6CC6)c5c4)n3n2)C[C@H](C)O1
remaining binding (binding, competition with immobilised ligand; 50 nM): 80%

COc1ncc2cc3ccccc3nc2c1C#N
remaining binding (cell-free assay, competition with immobilised ligand; 5 µM): 100%

CN(C(=O)c1ccccc1)c1cc(N(C)c2ccc3c(c2)CCc2ccc(C(=O)NCCN4CCOCC4)cc2C3=O)ccc1F
remaining binding (cell-free assay, competition with immobilised ligand; 1 µM): 100%

CC1CCCN1c1nccc(-c2cnn3ncccc23)n1 (centres unmarked)
remaining binding (binding; 1 µM): 100%

COc1cnc(Nc2cccc(S(N)(=O)=O)c2)nc1N1CCN(c2ccccc2)CC1
remaining binding (binding, competition with immobilised ligand; 1 µM): 72%

CCOCCn1cc(C(=O)Nc2ccc(-n3nc(-c4cccnc4)cc3C(F)(F)F)cn2)ccc1=O
remaining binding (cell-free assay, competition with immobilised ligand; 1 µM): 97%

CN(C)c1nccc(-c2cnc3ncccn23)n1
remaining binding (binding; 1 µM): 60%

CCC(=O)N[C@@H]1CC[C@H](C(=O)N(C)c2ccc(-c3nc4ccccc4o3)cc2)C1
remaining binding (cell-free assay, competition with immobilised ligand; 1 µM): 98%

C[C@H]1CCN(c2nccc(-c3cnn4ncccc34)n2)C1
remaining binding (binding; 1 µM): 60%

O=C(Nc1c[nH]nc1C(=O)NC1CCNCC1)c1cc(F)cc(F)c1
remaining binding (binding, competition with immobilised ligand; 1 µM): 100%

c1cnn2ncc(-c3ccnc(N4CCC45COC5)n3)c2c1
remaining binding (binding; 1 µM): 44%

NS(=O)(=O)c1cc(NC(=O)C2(c3ccccc3Cl)CC2)ccc1Oc1cccc(Cl)c1
remaining binding (cell-free assay, competition with immobilised ligand; 1 µM): 100%

CC(C)(C)c1ccc(-c2nc(CBr)nn2-c2cccc(O)c2)cc1
remaining binding (cell-free assay, competition with immobilised ligand; 10 µM): 46%

CCS(=O)(=O)c1cc2cc(C[C@@](O)(CC(C)(C)c3ccc(F)cc3C(N)=O)C(F)(F)F)[nH]c2cn1
remaining binding (cell-free assay, competition with immobilised ligand; 1 µM): 84%

COC(=O)Nc1nc2ccc(C(=O)c3ccccc3)cc2[nH]1
remaining binding (cell-free assay, competition with immobilised ligand; 10 µM): 9.6%
